We go through one compound from ChEMBL document CHEMBL1833940, “Discovery of 3-(2,6-dichloro-3,5-dimethoxy-phenyl)-1-{6-[4-(4-ethyl-piperazin-1-yl)-phenylamino]-pyrimidin-4-yl}-1-methyl-urea (NVP-BGJ398), a potent and selective inhibitor of the fibroblast growth factor receptor family of receptor tyrosine kinase” (J Med Chem, 2011).

The target in data set [1] is Casein kinase I isoform gamma-3 (Homo sapiens, UniProt Q9Y6M4). Nature of the data set: Inhibition of recombinant CK1-gamma3. Summed up: (§1)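 Purified recombinant kinases under optimized conditions with peptide substrates. ATP was set at each kinase's Km. Phosphorylation was read by microfluidic mobility-shift separation of substrate and product; IC50 determined.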
Data set [2] has as its target Tyrosine-protein kinase HCK (Homo sapiens, UniProt P08631). Put plainly: Inhibition of recombinant HCK. The procedure, abridged:
as §1

Data set [3] relates to Rattus norvegicus. Nature of the data set: Inhibition of FGFR autophosphorylation in RT112 tumor bearing nude rowett rat assessed as decrease in pFRS2 concentration at 4.25 to 8.51 mg/kg, po administered as a single dose after 24 hrs by Western blot analysis. It counts as functional, organism-based. Summed up:
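RT112 tumor-bearing nude Rowett rats (n = 4) received a single oral dose of monophosphate salt at 4.25 or 8.51 mg/kg free base. Tumors were collected at time points up to 24 h and lysed in Tris/Triton buffer with vanadate and protease inhibitors. Western blots were run for pFRS2(Tyr196) and pMAPK, with total FRS2, total MAPK or β-tubulin as loading controls.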
For orientation: In western blotting, separated proteins are transferred to a membrane and probed.

The target in data set [4] is Phosphatidylinositol 4-kinase beta (Homo sapiens, UniProt Q9UBF8). Nature of the data set: Inhibition of PI4Kbeta by luminescent kinase assay.
Data set [5] deals with Proto-oncogene tyrosine-protein kinase receptor Ret (Homo sapiens, UniProt P07949). Put plainly: Inhibition of recombinant RET. Summed up:
(§2)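 Purified recombinant kinases were tested under optimized conditions with peptide substrates. ATP was set at each kinase's Km. Phosphorylation was read out by microfluidic mobility shift, and IC50 values were determined.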

Data set [6] concerns the target Serine/threonine-protein kinase WNK1 (Homo sapiens, UniProt Q9H4A3). Put plainly: Inhibition of recombinant WNK1. The procedure, abridged:
as §1

The target in data set [7] is RAC-alpha serine/threonine-protein kinase (Homo sapiens, UniProt P31749). Nature of the data set: Inhibition of recombinant PKBalpha. Summed up:
as §1

The target in data set [8] is MAP kinase-interacting serine/threonine-protein kinase 2 (Homo sapiens, UniProt Q9HBH9). Put plainly: Inhibition of recombinant MNK2. The procedure, abridged: (§3)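 Purified recombinant kinases under optimized conditions, with peptide substrates and ATP at each kinase's Km. Phosphorylation was read out by microfluidic mobility shift, and IC50 values were obtained.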

A short description of data set [9]: Tmax in Wistar rat at 10 mg/kg, po by LC-MS/MS analysis. It counts as ADME, organism-based. Conditions: in vivo. Details: dose 10 mg/kg, route oral. Summed up: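 Female Wistar rats received 5 mg/kg iv into the femoral vein in NMP/PEG200 (1:9), or the monophosphate salt orally at 10 mg/kg (free base) in acetate buffer pH 4.6/PEG300. Serial sublingual plasma samples were taken from 0.083 to 24 h.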

The species named for data set [10] is Rattus norvegicus. Nature of the data set: Hepatic blood flow in Wistar rat. It counts as ADME, organism-based, Liver.
The test system of data set [11] is Tumour. Put plainly: Drug uptake in tumour of nude Rowett rat bearing human RT112 cells at 4.25 mg/kg, po administered as a single dose after 24 hrs by LC-MS/MS analysis. It counts as ADME, organism-based, Neoplasm, RT-112. Set-up: dose 4.25 mg/kg, route oral. The note with it: in vivo. Summed up:
(§4)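 Nude Rowett rats bearing subcutaneous RT112 tumors (n = 4) received a single gavage of monophosphate salt at 4.25 or 8.51 mg/kg free base in acetate buffer pH 4.6/PEG300. Tumors were collected at intervals after dosing, frozen and homogenized in an equal volume of ice-cold PBS. Compound levels were measured by LC-MS/MS (LOQ 3 ng/mL).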

The subject of data set [12] is Mus musculus. Put plainly: Antiangiogenic activity in FVB mouse agar chamber model assessed as inhibition of VEGF-induced angiogenesis at 10 to 50 mg/kg, po administered for 4 days. It counts as functional, organism-based. Summed up: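 Female FVB mice implanted subcutaneously with perfluoroalkoxy-Teflon chambers holding 0.8% agar with 20 U/mL heparin, with or without dog VEGF 2 μg/mL or bFGF 0.3 μg/mL. Oral dosing at 10, 30, 50 mg/kg/day in 10% NMP/PEG300 (5 mL/kg), started before implantation and continued 3 days. Capsules were removed 24 h after the last dose. Readout was capsule weight and Tie-2 by ELISA, as % inhibition against vehicle and no-growth-factor background.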

A short description of data set [13]: Cmax in plasma of RT112/luc1 cells implanted athymic nude mouse at 5 mg/kg, iv by LC/MS/MS analysis. It counts as ADME, organism-based. Details: dose 5 mg/kg, route intravenous. The procedure, abridged: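 Female athymic nude mice carried subcutaneous RT112/luc1 tumors (5×10^6 cells, 50% Matrigel; about 300–400 mm3). Dosing was either 5 mg/kg iv by tail vein in NMP/PEG200 (1:9) or 20 mg/kg oral suspension in PEG300/D5W (2:1). Groups of mice (n = 4) were sacrificed at 0.083–24 h. Plasma and tumor levels were measured by LC-MS/MS (LOQ 5 ng/mL, 10 ng/g).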

The next data set has as its target Aurora kinase A (Homo sapiens, UniProt O14965). Put plainly: Inhibition of recombinant Aurora A. The procedure, abridged: as §3
The target of the next data set is Ephrin type-A receptor 4 (Homo sapiens, UniProt P54764). Put plainly: Inhibition of recombinant EPHA4. The procedure, abridged: as §1
Data set [14] deals with Mus musculus. Put plainly: Toxicity in athymic nude mouse xenografted with human RT112 cells/luc1 assessed as increase in body weight at 30 mg/kg, po administered for 12 days. Conditions: in vivo, 288 h. On the technique in general: Xenograft models place foreign cells or tissue in a host animal.
Data set [15] concerns Tumour. Nature of the data set: Drug uptake in tumor of nude rowett rat bearing human RT112 cells at 8.51 mg/kg, po administered as a single dose after 3 hrs by LC-MS/MS analysis. It counts as ADME, organism-based, Neoplasm, RT-112. Set-up: dose 8.51 mg/kg, route oral. The note with it: in vivo. The procedure, abridged:
as §4

The subject of the next data set is BaF3. Put plainly: Antiproliferative activity against mouse BAF3 cell line transformed with TEL-FGFR3 construct after 48 hrs by luciferase bioluminescent assay. It counts as functional, cell-based. Conditions: BaF3, 48 h. Summed up:
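IL-3-independent BaF3 or BaF3 Tel-TK cells were grown in RPMI-1640 with 10% FBS and seeded at 4250 cells/well in 384-well plates. Compound serially diluted in DMSO was pin-transferred, followed by 48 h at 37 °C, 5% CO2. Viability was read by Bright-Glo luciferase luminescence.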

The nature of data set [16]: Clearance in Wistar rat at 5 mg/kg, iv by LC-MS/MS analysis. It counts as ADME, organism-based. Set-up: dose 5 mg/kg, route intravenous. The note with it: in vivo. Summed up:
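Female Wistar rats received either an iv femoral-vein dose of 5 mg/kg in NMP/PEG200 (1:9) or an oral dose of monophosphate salt at 10 mg/kg (free base) in acetate buffer pH 4.6/PEG300. Plasma was sampled by sublingual bleeding at 0.083–24 h (n = 4 staggered, or n = 3–4 serial). Plasma levels were measured by LC-MS/MS (LOQ 10 ng/mL).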

Data set [17] has as its system Tumour. Nature of the data set: Drug uptake in tumor of nude rowett rat bearing human RT112 cells at 4.25 mg/kg, po administered as a single dose after 16 hrs by LC-MS/MS analysis. The note with it: in vivo. Details: dose 4.25 mg/kg, route oral. It counts as ADME, organism-based, Neoplasm, RT-112. Summed up:
as §4

The target of data set [18] is Hepatocyte growth factor receptor (Homo sapiens, UniProt P08581). Put plainly: Inhibition of recombinant MET. Summed up:
as §2

For data set [19], the target named is Receptor tyrosine-protein kinase erbB-2 (Homo sapiens, UniProt P04626). Put plainly: Inhibition of recombinant ERBB2. The procedure, abridged: as §1
Data set [20] has as its system Rattus norvegicus. Nature of the data set: Toxicity in nude Rowett rat xenografted with human RT112 cells assessed as weight loss at 10 mg/kg, po qd administered for 20 days. It counts as organism-based, RT-112. Set-up: dose 10 mg/kg, route oral. The note with it: in vivo, 480 h. The procedure, abridged: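 Female nude Rowett rats carried subcutaneous RT112 tumors (1 × 10^6 cells in Matrigel), starting at about 100 mm3. The monophosphate salt was gavaged daily for 20 days at 5, 10 or 15 mg/kg (free base) in acetate buffer pH 4.6/PEG300 (1:1), n = 8. Body weight and morbidity were monitored; ANOVA with Dunnett's test.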

Calls of active or inactive are those of the source. The calls are words filed in the database; no cut-off is given here.

Tyrosine-protein kinase HCK, sequence (P08631 whole entry): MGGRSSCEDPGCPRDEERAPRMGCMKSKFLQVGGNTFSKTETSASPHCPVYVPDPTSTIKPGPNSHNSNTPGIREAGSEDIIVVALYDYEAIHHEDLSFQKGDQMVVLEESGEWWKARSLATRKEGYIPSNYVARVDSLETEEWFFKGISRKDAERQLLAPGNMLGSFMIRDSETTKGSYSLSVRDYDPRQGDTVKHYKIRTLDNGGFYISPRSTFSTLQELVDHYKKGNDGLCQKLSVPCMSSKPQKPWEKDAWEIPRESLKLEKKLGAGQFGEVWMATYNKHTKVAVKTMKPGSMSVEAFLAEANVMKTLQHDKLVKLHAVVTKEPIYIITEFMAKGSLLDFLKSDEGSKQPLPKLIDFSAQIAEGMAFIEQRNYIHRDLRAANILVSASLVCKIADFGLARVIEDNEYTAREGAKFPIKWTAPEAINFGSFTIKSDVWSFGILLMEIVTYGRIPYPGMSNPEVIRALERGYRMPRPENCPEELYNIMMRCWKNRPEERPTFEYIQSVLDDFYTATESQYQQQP
Aurora kinase A, sequence (O14965 whole entry): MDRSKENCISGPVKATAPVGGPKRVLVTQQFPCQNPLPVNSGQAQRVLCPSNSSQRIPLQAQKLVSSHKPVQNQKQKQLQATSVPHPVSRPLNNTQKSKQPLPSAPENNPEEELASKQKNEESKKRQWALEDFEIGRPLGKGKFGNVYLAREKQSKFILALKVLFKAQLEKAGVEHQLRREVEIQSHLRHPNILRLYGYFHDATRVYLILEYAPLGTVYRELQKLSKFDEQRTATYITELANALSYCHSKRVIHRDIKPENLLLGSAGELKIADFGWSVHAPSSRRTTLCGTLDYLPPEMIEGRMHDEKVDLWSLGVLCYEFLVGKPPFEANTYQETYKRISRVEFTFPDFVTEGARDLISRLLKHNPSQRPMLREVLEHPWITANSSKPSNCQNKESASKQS
MAP kinase-interacting serine/threonine-protein kinase 2, sequence (Q9HBH9 whole entry): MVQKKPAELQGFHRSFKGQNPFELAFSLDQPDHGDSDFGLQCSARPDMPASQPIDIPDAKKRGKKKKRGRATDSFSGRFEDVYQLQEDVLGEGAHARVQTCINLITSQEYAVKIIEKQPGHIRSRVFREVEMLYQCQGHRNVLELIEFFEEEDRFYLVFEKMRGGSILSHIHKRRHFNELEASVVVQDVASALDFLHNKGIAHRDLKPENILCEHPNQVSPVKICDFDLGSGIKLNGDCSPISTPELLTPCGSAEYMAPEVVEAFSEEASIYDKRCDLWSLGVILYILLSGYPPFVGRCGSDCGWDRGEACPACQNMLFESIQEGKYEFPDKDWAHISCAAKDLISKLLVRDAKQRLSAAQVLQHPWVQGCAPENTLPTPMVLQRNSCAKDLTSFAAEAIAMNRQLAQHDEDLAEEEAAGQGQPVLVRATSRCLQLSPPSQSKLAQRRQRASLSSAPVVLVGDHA
Receptor tyrosine-protein kinase erbB-2, sequence (P04626 whole entry): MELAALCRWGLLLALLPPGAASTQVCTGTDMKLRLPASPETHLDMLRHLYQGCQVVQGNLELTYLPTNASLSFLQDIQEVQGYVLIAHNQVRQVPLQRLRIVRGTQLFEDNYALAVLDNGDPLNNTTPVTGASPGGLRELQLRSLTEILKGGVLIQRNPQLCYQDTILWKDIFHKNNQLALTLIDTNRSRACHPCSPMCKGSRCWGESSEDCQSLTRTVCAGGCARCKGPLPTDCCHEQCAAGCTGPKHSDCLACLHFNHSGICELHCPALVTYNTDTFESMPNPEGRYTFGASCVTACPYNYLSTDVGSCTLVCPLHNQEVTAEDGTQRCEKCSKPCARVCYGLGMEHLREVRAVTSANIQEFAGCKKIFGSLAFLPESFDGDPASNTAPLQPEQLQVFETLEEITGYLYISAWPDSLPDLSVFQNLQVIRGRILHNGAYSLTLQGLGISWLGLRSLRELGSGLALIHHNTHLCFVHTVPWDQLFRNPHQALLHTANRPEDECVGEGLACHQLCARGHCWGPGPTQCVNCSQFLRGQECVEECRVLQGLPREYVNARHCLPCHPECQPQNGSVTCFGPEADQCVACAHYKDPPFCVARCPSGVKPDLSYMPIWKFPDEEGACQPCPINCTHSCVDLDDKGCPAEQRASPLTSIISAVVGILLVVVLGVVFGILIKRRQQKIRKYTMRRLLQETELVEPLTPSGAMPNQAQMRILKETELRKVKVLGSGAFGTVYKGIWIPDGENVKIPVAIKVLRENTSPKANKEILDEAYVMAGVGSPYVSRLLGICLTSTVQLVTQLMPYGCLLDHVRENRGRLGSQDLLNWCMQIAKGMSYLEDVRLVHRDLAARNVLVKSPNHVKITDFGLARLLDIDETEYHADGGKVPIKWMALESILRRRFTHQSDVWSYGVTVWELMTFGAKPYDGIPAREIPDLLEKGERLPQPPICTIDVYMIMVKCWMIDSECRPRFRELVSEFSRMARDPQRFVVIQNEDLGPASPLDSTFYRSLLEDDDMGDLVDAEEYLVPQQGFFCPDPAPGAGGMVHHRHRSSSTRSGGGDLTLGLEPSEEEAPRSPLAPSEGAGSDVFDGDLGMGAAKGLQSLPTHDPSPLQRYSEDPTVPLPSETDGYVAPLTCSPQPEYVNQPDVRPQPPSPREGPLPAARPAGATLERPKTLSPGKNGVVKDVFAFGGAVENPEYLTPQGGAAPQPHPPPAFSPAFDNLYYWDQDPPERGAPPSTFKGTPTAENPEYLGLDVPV
Casein kinase I isoform gamma-3, sequence (Q9Y6M4 whole entry, canonical isoform): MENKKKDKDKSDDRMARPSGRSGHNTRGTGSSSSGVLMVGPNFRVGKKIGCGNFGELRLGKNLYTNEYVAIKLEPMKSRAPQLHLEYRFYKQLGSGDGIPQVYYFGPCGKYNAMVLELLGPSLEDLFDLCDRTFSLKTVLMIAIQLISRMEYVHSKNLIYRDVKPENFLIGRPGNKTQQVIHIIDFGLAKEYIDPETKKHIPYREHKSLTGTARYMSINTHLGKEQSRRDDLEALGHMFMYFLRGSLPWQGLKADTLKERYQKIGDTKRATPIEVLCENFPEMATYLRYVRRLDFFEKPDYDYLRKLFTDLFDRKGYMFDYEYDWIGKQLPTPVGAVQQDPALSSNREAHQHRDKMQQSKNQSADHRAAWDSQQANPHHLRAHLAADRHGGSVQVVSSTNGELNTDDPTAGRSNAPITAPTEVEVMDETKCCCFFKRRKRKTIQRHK
Phosphatidylinositol 4-kinase beta, sequence (Q9UBF8 whole entry): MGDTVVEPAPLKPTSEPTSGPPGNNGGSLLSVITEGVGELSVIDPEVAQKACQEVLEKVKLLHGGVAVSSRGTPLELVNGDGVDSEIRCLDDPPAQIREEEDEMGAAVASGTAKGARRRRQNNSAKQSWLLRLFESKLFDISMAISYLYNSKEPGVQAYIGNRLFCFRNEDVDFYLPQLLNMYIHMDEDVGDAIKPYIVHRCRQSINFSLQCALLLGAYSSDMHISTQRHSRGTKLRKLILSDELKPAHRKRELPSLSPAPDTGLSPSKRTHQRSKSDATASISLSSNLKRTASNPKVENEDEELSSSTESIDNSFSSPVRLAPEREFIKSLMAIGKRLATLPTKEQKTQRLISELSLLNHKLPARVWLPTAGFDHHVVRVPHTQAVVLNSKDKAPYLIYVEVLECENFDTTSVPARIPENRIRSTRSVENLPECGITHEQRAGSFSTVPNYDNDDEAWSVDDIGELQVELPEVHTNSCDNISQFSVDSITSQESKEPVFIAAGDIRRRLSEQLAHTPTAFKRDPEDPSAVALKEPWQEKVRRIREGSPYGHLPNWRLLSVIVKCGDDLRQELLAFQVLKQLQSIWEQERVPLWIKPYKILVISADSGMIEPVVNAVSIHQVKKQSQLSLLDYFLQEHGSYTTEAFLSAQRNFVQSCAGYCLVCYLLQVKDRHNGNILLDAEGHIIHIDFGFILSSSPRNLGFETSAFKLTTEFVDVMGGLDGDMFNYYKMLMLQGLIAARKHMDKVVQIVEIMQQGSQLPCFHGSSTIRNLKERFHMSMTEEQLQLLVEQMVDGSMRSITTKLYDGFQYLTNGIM
RAC-alpha serine/threonine-protein kinase, sequence (P31749 whole entry): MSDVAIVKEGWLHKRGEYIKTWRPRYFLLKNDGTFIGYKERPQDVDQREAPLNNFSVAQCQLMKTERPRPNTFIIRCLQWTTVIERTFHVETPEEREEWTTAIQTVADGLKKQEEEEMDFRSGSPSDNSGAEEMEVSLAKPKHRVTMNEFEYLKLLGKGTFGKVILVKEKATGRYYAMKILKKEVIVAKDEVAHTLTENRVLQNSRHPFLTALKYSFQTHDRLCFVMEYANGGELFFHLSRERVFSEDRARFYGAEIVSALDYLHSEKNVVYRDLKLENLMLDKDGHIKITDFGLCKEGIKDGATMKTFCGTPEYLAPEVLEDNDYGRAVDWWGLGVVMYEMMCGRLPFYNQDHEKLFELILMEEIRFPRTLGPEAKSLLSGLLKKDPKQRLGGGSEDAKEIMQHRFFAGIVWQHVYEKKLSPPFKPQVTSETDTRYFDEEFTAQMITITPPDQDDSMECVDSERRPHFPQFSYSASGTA

As to `CCN1CCN(c2ccc(Nc3cc(N(C)C(=O)Nc4c(Cl)c(OC)cc(OC)c4Cl)ncn3)cc2)CC1.O=P(O)(O)O` [INFIGRATINIB PHOSPHATE], the half-inhibitory concentration (IC50) (in general, the concentration that inhibits the measured activity by half) in data set [1] was over 10 µM; in data set [2], over 10 µM; in data set [4], over 9 µM; in [5], over 10 µM; in data set [6] it was over 10 µM; in [7] it was over 10 µM. In addition, the IC50 is over 10 µM in data set [8]; over 10 µM on Aurora kinase A; over 10 µM at Ephrin type-A receptor 4; 0.002 µM in the data set on BaF3; over 10 µM in [18]; over 10 µM in [19]. For the same compound, the inhibition result with Rattus norvegicus [3] and with Mus musculus [12] was “inactive” each time. In addition, in data set [9], the time of peak concentration (Tmax) (in general, the time from dosing to the highest level) came out at 4 h. Further, the QH in the data set filed under Rattus norvegicus [10] came to 55 mL/min/kg. Besides, the Drug uptake in the data set with Tumour [11] is 0.12 nmol/g; with Tumour [15], 1.96 nmol/g; in the data set on Tumour [17], 0.3 nmol/g. For the same compound, the highest level in data set [13] (Cmax) was 860 nM. For the same compound, the Activity with Mus musculus [14] is recorded as 10%; with Rattus norvegicus [20], 4%. Further, the clearance (as a rule, the volume of plasma or blood freed of the substance per unit of time) in data set [16] is 60 mL/min/kg.
